One test addresses T1, Mitogen-activated protein kinase kinase kinase 5 (Homo sapiens, UniProt Q99683).
T1 sequence (Q99683 whole entry): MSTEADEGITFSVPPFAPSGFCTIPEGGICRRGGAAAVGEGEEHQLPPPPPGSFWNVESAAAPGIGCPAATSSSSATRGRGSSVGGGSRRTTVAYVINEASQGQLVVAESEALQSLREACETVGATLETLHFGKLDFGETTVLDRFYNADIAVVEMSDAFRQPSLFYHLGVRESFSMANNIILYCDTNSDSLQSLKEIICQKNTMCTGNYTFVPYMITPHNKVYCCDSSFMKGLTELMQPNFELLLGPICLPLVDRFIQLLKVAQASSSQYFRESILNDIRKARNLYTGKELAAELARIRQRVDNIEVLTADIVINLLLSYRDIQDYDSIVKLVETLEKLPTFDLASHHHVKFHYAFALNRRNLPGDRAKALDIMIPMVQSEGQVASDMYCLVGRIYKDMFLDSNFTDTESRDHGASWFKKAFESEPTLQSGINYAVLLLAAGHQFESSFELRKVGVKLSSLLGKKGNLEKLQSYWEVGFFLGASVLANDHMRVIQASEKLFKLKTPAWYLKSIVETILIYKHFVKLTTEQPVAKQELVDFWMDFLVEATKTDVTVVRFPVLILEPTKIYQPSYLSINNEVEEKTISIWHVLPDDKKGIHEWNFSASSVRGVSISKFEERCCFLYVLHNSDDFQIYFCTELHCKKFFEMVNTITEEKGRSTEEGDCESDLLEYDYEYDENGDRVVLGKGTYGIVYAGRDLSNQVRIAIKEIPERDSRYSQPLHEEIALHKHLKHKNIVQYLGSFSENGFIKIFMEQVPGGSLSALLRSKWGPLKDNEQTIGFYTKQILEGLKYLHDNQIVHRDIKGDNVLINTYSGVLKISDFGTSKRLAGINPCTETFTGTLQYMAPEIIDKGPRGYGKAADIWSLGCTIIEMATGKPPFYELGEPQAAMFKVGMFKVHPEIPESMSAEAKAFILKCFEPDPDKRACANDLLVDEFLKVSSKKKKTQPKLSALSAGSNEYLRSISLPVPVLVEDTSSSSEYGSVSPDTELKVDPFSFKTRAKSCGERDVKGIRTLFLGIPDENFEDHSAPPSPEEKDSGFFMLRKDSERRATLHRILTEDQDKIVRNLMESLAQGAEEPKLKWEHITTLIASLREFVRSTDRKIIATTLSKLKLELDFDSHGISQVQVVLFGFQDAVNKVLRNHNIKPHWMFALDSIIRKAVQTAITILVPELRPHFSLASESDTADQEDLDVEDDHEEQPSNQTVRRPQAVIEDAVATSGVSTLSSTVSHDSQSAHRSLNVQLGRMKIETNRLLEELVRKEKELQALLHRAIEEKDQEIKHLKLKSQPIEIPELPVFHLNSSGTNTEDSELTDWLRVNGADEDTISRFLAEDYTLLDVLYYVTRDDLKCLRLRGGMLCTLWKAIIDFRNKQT
As to the kind of experiment: Inhibition of N-terminal GST-tagged recombinant human full length ASK1 expressed in baculovirus-infected Sf21 cells using STK-Substrate-3 biotin as substrate in presence of ATP measured after 2 hrs by HTRF assay. The essentials:
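HTRF assay with full-length recombinant human ASK1 at final 2 nM, in buffer containing 5 mM MgCl₂ and 1 mM DTT, 2% DMSO. Reaction run with STK-Substrate 3-biotin (final 2 µM) and ATP for 2 h at rt. STK S3 antibody-Eu then added and incubated a further 1 h. Read at 340 nm excitation and 665 nm emission. IC50 reported as mean ± SD from two independent experiments.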
Usually IC50 stands for the point on the concentration scale where inhibition reaches its midpoint. As for `Cc1c(C(=O)Nc2cccc(-n3cnnn3)c2)oc2ccccc12`, the IC50 came to 16700 nM. Regarding `Cc1c(C(=O)Nc2cccc(-c3nncn3C(C)C)n2)oc2ccccc12`, the IC50 is 1110 nM. For `CC(C)n1cnnc1-c1cccc(NC(=O)c2cc3ccc(-c4cnn(C5CCOCC5)c4)cc3[nH]2)n1`, the IC50 turned out to be 73.7 nM. For the molecule `Cc1c(C(=O)Nc2cccc(-c3nncn3C(C)C)n2)[nH]c2ccccc12`, the 50% inhibitory concentration (IC50) stood at 88.2 nM. Regarding `CC(C)n1cnnc1-c1cccc(NC(=O)c2cc3ccccc3n2C)n1`, the IC50 is 743 nM. Take `CC(C)n1cnnc1-c1cccc(NC(=O)c2nc3ccccc3s2)n1`: the IC50 was 506 nM. Consider `CC(C)n1cnnc1-c1cccc(NC(=O)c2cc3cccc(-c4cn[nH]c4)c3[nH]2)n1`, for which the IC50 amounted to 38.9 nM. Still for that read-out and setting: under `CC(C)n1cnnc1-c1cccc(NC(=O)c2cc3cccc(-c4ccncc4)c3[nH]2)n1` stands 23.1 nM; under `CC(C)n1cnnc1-c1cccc(NC(=O)c2cc3ccc(-c4cn[nH]c4)cc3[nH]2)n1`, 37.5 nM. The same measure, in the same setting: then `CC(C)n1cnnc1-c1cccc(NC(=O)c2[nH]c3ccccc3c2-c2ccoc2)n1`, with 143 nM. Consider `CC(C)n1cnnc1-c1cccc(NC(=O)c2cc3ccccc3[nH]2)n1`, for which the IC50 was found to be 41.4 nM. For `C[C@H](CO)n1cnnc1-c1cccc(NC(=O)c2cc3ccccc3[nH]2)n1`, the IC50 is 65.5 nM. The same measure, in the same setting: then `CC(C)n1cnnc1-c1cccc(NC(=O)c2cc3cccc(-c4ccsc4)c3[nH]2)n1`, with 153 nM; and `CC(C)n1cnnc1-c1cccc(NC(=O)c2cc3ccccc3o2)n1`, with 152 nM. The same measure, in the same setting: under `CC(C)n1cnnc1-c1cccc(NC(=O)c2cc3cccc(Cl)c3[nH]2)n1` stands 89.6 nM; under `CC(=O)Nc1cccc2cc(C(=O)Nc3cccc(-c4nncn4C(C)C)n3)[nH]c12`, 240 nM; under `COc1ccc2cc(C(=O)Nc3cccc(-c4nncn4C(C)C)n3)[nH]c2c1`, 54.3 nM. With `CC(C)n1cnnc1-c1cccc(NC(=O)c2cc3ccc(-c4cccnc4)cc3[nH]2)n1`, the IC50 worked out at 68.5 nM. On the same count and under the same terms, under `CCOC(C)n1cc(-c2ccc3cc(C(=O)Nc4cccc(-c5nncn5C(C)C)n4)[nH]c3c2)cn1` (stereo not drawn) stands 91.1 nM; under `CC(C)n1cnnc1-c1cccc(NC(=O)c2cc3cc(-c4cn[nH]c4)ccc3[nH]2)n1`, 31.6 nM.

On to `CC(C)n1cnnc1-c1cccc(NC(=O)c2cc3cccnc3[nH]2)n1`, for which the IC50 came to 125 nM. With `CC(C)n1cnnc1-c1cccc(NC(=O)c2cc3c(-c4cnn(C)c4)cccc3[nH]2)n1`, the IC50 turned out to be 19.6 nM.

In a further test the target is T1, Mitogen-activated protein kinase kinase kinase 5. The experiment in a line: Inhibition of ASK1 (unknown origin).
The molecule `Cc1cc(F)c(C(=O)Nc2cccc(-c3nncn3[C@@H](C)C(F)(F)F)n2)cc1-n1cnc(C2CC2)c1` displayed an IC50 of 4.3 nM.

These data come from ChEMBL document CHEMBL4819011, “Structure-based discovery of 1H-indole-2-carboxamide derivatives as potent ASK1 inhibitors for potential treatment of ulcerative colitis” (Eur J Med Chem, 2021).
